From paper PMC7079967 (Medicinal Chemistry Research, 2016)

Columns and labels:
Format in all cases: cell-based
[1] = tested on: murine leukemia cells (L1210); assay: Antiproliferative; settings: Mus musculus, L1210, 48 h, read-out: IC50 L1210
Summary of the method: (§1)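 Cells in growth medium proliferated with variable concentrations of test compound at 37 °C in a humidified CO2-controlled atmosphere. Incubation was 48 h for L1210 and 96 h for HeLa. Cell number was then counted with a Coulter counter. IC50 was the concentration inhibiting cell proliferation by 50 %.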

[2] = tested on: human T-lymphocyte cells (CEM); assay: Antiproliferative; settings: 72 h, read-out: IC50 CEM
Summary of the method: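 Human T-lymphocyte CEM cells, suspended in growth medium, were left to proliferate in microtiter wells with varying amounts of test compound at 37 °C in a humidified, CO2-controlled atmosphere. After 72 h, cells were counted with a Coulter counter. IC50 is the concentration that inhibits cell proliferation by 50 %.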

[3] = tested on: human cervix carcinoma cells (HeLa); assay: Antiproliferative; settings: 96 h, read-out: IC50 HeLa
Summary of the method: as §1

[4] = tested on: Reovirus-1; assay: Antiviral assay, virus-induced cytopathicity in Vero cells; settings: read-out: IC50 Reovirus-1
[5] = tested on: Parainfluenza-3 virus; assay: as above; settings: read-out: IC50 Parainfluenza-3 virus
[6] = tested on: Sindbis virus; assay: as above; settings: read-out: IC50 Sindbis virus
[7] = tested on: L1210, CEM and HeLa tumor cell lines; assay: Cytostatic activity stated over the three tumor cell lines together

| SMILES | IC50 [1] [µM] | IC50 [2] [µM] | IC50 [3] [µM] | IC50 [4] [µM] | IC50 [5] [µM] | IC50 [6] [µM] | cytostatic potential, fold lower than 6-mercaptopurine ([7]; compared with 6-mercaptopurine over L1210, CEM, HeLa) | IC50 ([7]; read-out: IC50, cytostatic activity against the three tumor cell lines) [µM] |
| --- | --- | --- | --- | --- | --- | --- | --- | --- |
| Sc1ncnc2nc[nH]c12 [6-Mercaptopurine, reference compound] | 2.8 ± 1.1 | 2.8 ± 1.3 | 1.1 ± 0.1 | – | – | – | – | – |
| O=c1[nH]cc(F)c(=O)[nH]1 [5-Fluorouracil, reference compound] | 0.33 ± 0.17 | 18 ± 5 | 0.54 ± 0.12 | – | – | – | – | – |
| NC(=O)c1ncn([C@@H]2O[C@H](CO)[C@@H](O)[C@H]2O)n1 [Ribavirin] | – | – | – | > 250 | 250 | > 250 | – | – |
| O=C(COc1ccc(-c2ccccc2)cc1)NC(=O)N[C@@H]1O[C@H](CO)[C@@H](O)[C@H](O)[C@H]1O [Compound 7c, N-2-(Biphenyl-4-yloxy)acetyl-N′-(β-D-glucopyranosyl)-urea] | 9 ± 5.9 | 24 ± 1 | 19 ± 3 | – | – | – | 5- to 15 fold | 9 to 24 |
| O=C(CCCc1ccc2c(c1)CCCC2)NC(=O)N[C@@H]1O[C@H](CO)[C@@H](O)[C@H](O)[C@H]1O [Compound 7b, N-4-(5,6,7,8-Tetrahydronaphthalen-2-yl)butanoyl-N′-(β-D-glucopyranosyl)-urea] | > 250 | > 250 | > 250 | – | – | – | – | – |
| CC(=O)OC[C@H]1O[C@@H](NC(=O)NC(=O)COc2ccc(-c3ccccc3)cc2)[C@H](OC(C)=O)[C@@H](OC(C)=O)[C@@H]1OC(C)=O [Compound 6c, N-2-(Biphenyl-4-yloxy)acetyl-N′-(2,3,4,6-tetra-O-acetyl-β-D-glucopyranosyl)-urea] | > 250 | > 250 | > 250 | – | – | – | – | – |
| CC(=O)OC[C@H]1O[C@@H](NC(=O)NC(=O)CCCc2ccc3c(c2)CCCC3)[C@H](OC(C)=O)[C@@H](OC(C)=O)[C@@H]1OC(C)=O [Compound 6b, N-4-(5,6,7,8-Tetrahydronaphthalen-2-yl)butanoyl-N′-(2,3,4,6-tetra-O-acetyl-β-D-glucopyranosyl)-urea] | 78 | 38 ± 10 | 66 ± 12 | – | – | – | – | – |
